# Measured values taken from ChEMBL document CHEMBL1143122, “Novel analogs of D-e-MAPP and B13. Part 1: synthesis and evaluation as potential anticancer agents” (Bioorg Med Chem, 2008).
# Key:
# [1] = system: LOX IMVI; test: Antiproliferative activity against human LOXIMVI cells after 48 hrs; assay type: functional
# How it was run: (§1)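 NCI 60-cell screen. Cells were grown in RPMI 1640 with 5% FBS and 2 mM L-glutamine, then plated at 5,000–40,000 cells/well according to doubling time and preincubated for 24 h at 37 °C in 5% CO2. Compounds were dissolved in DMSO at 400× the top final concentration and tested at five 10-fold dilutions from 10−4 to 10−8 M for 48 h. Growth was read spectrophotometrically; GI50 is 50% net protein reduction.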
# [2] = system: Malme-3M; test: Antiproliferative activity against human MALME3M cells after 48 hrs; assay type: functional; how it was run: as §1
# [3] = system: M14; test: Antiproliferative activity against human M14 cells after 48 hrs; assay type: functional; settings: M14, 48 h; how it was run: as §1
# [4] = system: SK-MEL-2; test: Antiproliferative activity against human SKMEL2 cells after 48 hrs; assay type: functional; settings: SK-MEL-2, 48 h; how it was run: as §1
# [5] = system: SK-MEL-28; test: Antiproliferative activity against human SKMEL28 cells after 48 hrs; assay type: functional; settings: SK-MEL-28, 48 h; how it was run: as §1
# [6] = system: UACC-257; test: Antiproliferative activity against human UACC257 cells after 48 hrs; assay type: functional; settings: UACC-257, 48 h
# How it was run: (§2)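 NCI 60-cell-line screen. Lines grown in RPMI 1640 with 5% fetal bovine serum and 2 mM L-glutamine, plated at 5,000–40,000 cells/well according to doubling time, left 24 h at 37 °C in 5% CO2. Drug stocks in DMSO at 400-fold the top final concentration. Five 10-fold dilutions, 10−4 to 10−8 M, incubated 48 h. Growth read spectrophotometrically as net protein; GI50 taken as 50% reduction.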
# [7] = system: UACC-62; test: Antiproliferative activity against human UACC62 cells after 48 hrs; assay type: functional; settings: UACC-62, 48 h; how it was run: as §2
# [8] = system: OVCAR-3; test: Antiproliferative activity against human OVCAR-3 cells after 48 hrs; assay type: functional; settings: OVCAR-3, 48 h; how it was run: as §1
# [9] = system: OVCAR-4; test: Antiproliferative activity against human OVCAR4 cells after 48 hrs; assay type: functional; settings: OVCAR-4, 48 h; how it was run: as §1
# [10] = system: OVCAR-5; test: Antiproliferative activity against human OVCAR5 cells after 48 hrs; assay type: functional; settings: OVCAR-5, 48 h; how it was run: as §1
# [11] = system: OVCAR-8; test: Antiproliferative activity against human OVCAR8 cells after 48 hrs; assay type: functional; settings: OVCAR-8, 48 h; how it was run: as §1
# [12] = system: A498; test: Antiproliferative activity against human A498 cells after 48 hrs; assay type: functional; settings: A498, 48 h; how it was run: as §1
# [13] = system: ACHN; test: Antiproliferative activity against human ACHN cells after 48 hrs; assay type: functional; how it was run: as §1
# [14] = system: RXF 393; test: Antiproliferative activity against human RXF393 cells after 48 hrs; assay type: functional; settings: RXF 393, 48 h; how it was run: as §1
# [15] = system: MDA-MB-231; test: Antiproliferative activity against human MDA-MB-231 cells after 48 hrs; assay type: functional; settings: MDA-MB-231, 48 h; how it was run: as §1
# [16] = system: MDA-MB-435; test: Antiproliferative activity against human MDA-MB-435 cells after 48 hrs; assay type: functional; settings: Homo sapiens, MDA-MB-435, 48 h; how it was run: as §1
# [17] = system: HOP-92; test: Antiproliferative activity against human HOP92 cells after 48 hrs; assay type: functional; settings: HOP-92, 48 h; how it was run: as §1
# [18] = system: NCI-H522; test: Antiproliferative activity against human NCI-H522 cells after 48 hrs; assay type: functional; settings: NCI-H522, 48 h; how it was run: as §1
# [19] = system: HCT-116; test: Antiproliferative activity against human HCT116 cells after 48 hrs; assay type: functional; settings: HCT-116, 48 h; how it was run: as §1
# [20] = system: HCT-15; test: Antiproliferative activity against human HCT15 cells after 48 hrs; assay type: functional; settings: Homo sapiens, HCT-15, 48 h; how it was run: as §1
# [21] = system: KM12; test: Antiproliferative activity against human KM12 cells after 48 hrs; assay type: functional; settings: Homo sapiens, KM12, 48 h; how it was run: as §1
# [22] = system: SF-539; test: Antiproliferative activity against human SF539 cells after 48 hrs; assay type: functional; settings: SF-539, 48 h; how it was run: as §1
# [23] = system: SNB-19; test: Antiproliferative activity against human SNB19 cells after 48 hrs; assay type: functional; settings: SNB-19, 48 h; how it was run: as §1
# [24] = system: MCF7; test: Antiproliferative activity against human MCF7 cells after 48 hrs; assay type: functional, cell-based; settings: MCF7, 48 h
# [25] = Antiproliferative activity against human HL60(TB) cells after 48 hrs; assay type: functional, HL-60(TB); settings: HL-60, 48 h
# How it was run: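 NCI 60-line panel screen: cells grown in RPMI 1640 with 5% fetal bovine serum and 2 mM L-glutamine, plated at 5,000–40,000 cells/well by doubling time, and preincubated 24 h at 37 °C in 5% CO2. Drugs were solubilised in DMSO at 400-fold the final maximum and tested at five 10-fold dilutions from 10−4 to 10−8 M for 48 h. Net protein was read spectrophotometrically, and the concentration giving 50% reduction was reported as log10 GI50.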
# [26] = system: K562; test: Antiproliferative activity against human K562 cells after 48 hrs; assay type: functional; settings: K562, 48 h; how it was run: as §1
# [27] = system: MOLT-4; test: Antiproliferative activity against human MOLT4 cells after 48 hrs; assay type: functional; settings: MOLT-4, 48 h; how it was run: as §1
# [28] = system: RPMI-8226; test: Antiproliferative activity against human RPMI8226 cells after 48 hrs; assay type: functional; settings: RPMI-8226, 48 h; how it was run: as §1
# [29] = system: A549; test: Antiproliferative activity against human A549 cells after 48 hrs; assay type: functional; settings: A549, 48 h; how it was run: as §1
# [30] = read-out: Log LC50 (the source's name) (converted)
structure (smiles),measurement,setting,value
CCCCCCCCCCCCCCN[C@H](CO)[C@H](O)c1ccccc1,GI50,[1],1780 nM
same,LC50,[1],5.75 µM
same,TGI,[1]; read-out: Log TGI (converted),3.16 µM
same,GI50,[2],2090 nM
same,LC50,[2],9.55 µM
same,TGI,[2]; read-out: Log TGI (converted),3.8 µM
same,GI50,[3],1860 nM
same,LC50,[3],5.89 µM
same,TGI,[3]; read-out: Log TGI (converted),3.31 µM
same,GI50,[4],2140 nM
same,LC50,[4],> 100 µM
same,TGI,[4]; read-out: Log TGI (converted),4.79 µM
same,GI50,[5],1820 nM
same,LC50,[5],5.62 µM
same,TGI,[5]; read-out: Log TGI (converted),3.24 µM
same,GI50,[6],1700 nM
same,CC50,[6]; [30],7.24 µM
same,TGI,[6]; read-out: Log TGI (converted),3.47 µM
same,GI50,[7],1820 nM
same,LC50,[7],7.59 µM
same,TGI,[7]; read-out: Log TGI (converted),3.72 µM
same,GI50,[8],1910 nM
same,TGI,[8]; read-out: Log TGI (converted),4.07 µM
same,GI50,[9],1910 nM
same,TGI,[9]; read-out: Log TGI (converted),3.8 µM
same,GI50,[10],2090 nM
same,CC50,[10]; [30],7.08 µM
same,TGI,[10]; read-out: Log TGI (converted),3.8 µM
same,GI50,[11],1860 nM
same,TGI,[11]; read-out: Log TGI (converted),3.8 µM
same,GI50,[12],18.2 µM
same,CC50,[12]; [30],> 100 µM
same,TGI,[12]; read-out: Log TGI (converted),42.7 µM
same,GI50,[13],1740 nM
same,CC50,[13]; [30],5.62 µM
same,TGI,[13]; read-out: Log TGI (converted),3.16 µM
same,GI50,[14],1150 nM
same,CC50,[14]; [30],5.13 µM
same,TGI,[14]; read-out: Log TGI (converted),2450 nM
same,GI50,[15],1740 nM
same,LC50 (50% lethal concentration),[15],6.61 µM
same,TGI,[15]; read-out: Log TGI (converted),3.39 µM
same,GI50,[16],1780 nM
same,LC50,[16],5.62 µM
same,TGI,[16]; read-out: Log TGI (converted),3.16 µM
same,GI50,[17],1410 nM
same,LC50,[17],5.89 µM
same,TGI,[17]; read-out: Log TGI (converted),2880 nM
same,GI50,[18],2000 nM
same,TGI,[18]; read-out: Log TGI (converted),3.8 µM
same,GI50,[19],1740 nM
same,LC50,[19],5.62 µM
same,TGI,[19]; read-out: Log TGI (converted),3.16 µM
same,GI50,[20],1910 nM
same,LC50,[20],6.03 µM
same,TGI,[20]; read-out: Log TGI (converted),3.39 µM
same,GI50,[21],1860 nM
same,CC50,[21]; [30],5.89 µM
same,TGI,[21]; read-out: Log TGI (converted),3.31 µM
same,GI50,[22],1550 nM
same,LC50,[22],6.03 µM
same,TGI,[22]; read-out: Log TGI (converted),3.09 µM
same,GI50,[23],1780 nM
same,TGI,[23]; read-out: Log TGI (converted),3.24 µM
same,GI50,[24],1820 nM
same,TGI,[24]; read-out: Log TGI (converted),3.31 µM
same,GI50,[25],3.31 µM
same,LC50,[25],8.51 µM
same,TGI,[25]; read-out: Log TGI (converted),3.72 µM
same,GI50,[26],2240 nM
same,LC50,[26],> 100 µM
same,TGI,[26]; read-out: Log TGI (converted),4.9 µM
same,GI50,[27],2090 nM
same,GI50,[28],1660 nM
same,CC50,[28]; [30],7.76 µM
same,TGI,[28]; read-out: Log TGI (converted),3.63 µM
same,GI50,[29],1700 nM
same,CC50,[29]; [30],6.03 µM
same,TGI,[29]; read-out: Log TGI (converted),3.24 µM
